Screening results from PubChem BioAssay.
FN deposit inh – fibronectin deposition inhibition | AH1F fibroblasts, Alexa488-fibronectin deposition fluorescence, overnight | inhibition, % at 12.6 µM | 350,000 compounds, 0.086% hits | AID 743247;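 active means mean inhibition across replicates of 30% or more, regardless of how many single replicates reach that level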;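 further: positive control wells lacked labelled fibronectin entirely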
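test system = AH1F fibroblasts assembling fluorescent fibronectin matrix | quantity = 10000 AH1F cells per well | buffer or medium = DMEM plus 2% serum, read in PBS | doses = single dose, pinned | incubation = 1 h cell attachment, overnight exposure to compound and label | detection = fluorescence at 485 nm excitation, 525 nm emission | read-out basis = inhibition from reduced deposited-fibronectin fluorescence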
ERAP1 inh – ERAP1 (human) enzyme inhibition. Q9NZ08. recombinant ERAP1, Leu-AMC fluorescence, 60 min. inhibition, % at 10.7 µM. 340,000 compounds, 0.15% hits. AID 652197;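 active means mean replicate inhibition of at least 30%, or all replicates individually reaching that 30% level; inactive means mean below 30% and not every replicate reaching it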;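 further: 0% = neutral control wells and 100% = L-leucinethiol positive control wells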
PGC1a acetyl inh – lowers PGC1a acetylation signal in U2OS cells | inhibition, % at 15.6 µM | AID 651687 | 350,000 compounds, 0.17% hits | AlphaScreen anti-acetyl-lysine; with virally co-expressed GCN5 acetyltransferase;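 active means every replicate shows inhibition of at least 40%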;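 further: 0% = neutral control wells and 100% = positive control wells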
SIRT5 inh – blocks human SIRT5 desuccinylation of peptide; Q9NXA8; Purified SirT5, succinyl-peptide AMC, trypsin-coupled fluorescence; inhibition, % at 15 µM; 330,000 compounds, 1.1% hits; in the data active means inhibition above about 15%
Target sequence (Q9NXA8 whole entry, looked up): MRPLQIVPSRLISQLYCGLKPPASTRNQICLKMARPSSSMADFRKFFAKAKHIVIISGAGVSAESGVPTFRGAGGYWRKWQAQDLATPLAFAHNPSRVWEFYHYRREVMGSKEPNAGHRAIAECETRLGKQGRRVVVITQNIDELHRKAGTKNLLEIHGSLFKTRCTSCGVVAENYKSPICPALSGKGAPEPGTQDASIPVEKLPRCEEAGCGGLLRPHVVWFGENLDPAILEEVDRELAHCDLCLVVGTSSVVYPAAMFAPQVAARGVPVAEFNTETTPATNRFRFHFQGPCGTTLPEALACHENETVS
FGF22 binding – binders of recombinant human FGF22 by thermal shift; activity (Tm shift, normalised), % at 9.99 µM; SYPRO orange fluorescence; percent of sucrose octasulfate shift, DMSO zero; AID 651658; 340,000 compounds, 1.5% hits;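 active means mean Tm shift, scaled 0 neutral to 100 positive control, at about 1.3% or above, every replicate too, limit read from the data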
Target sequence (Q9HCT0 whole entry, looked up): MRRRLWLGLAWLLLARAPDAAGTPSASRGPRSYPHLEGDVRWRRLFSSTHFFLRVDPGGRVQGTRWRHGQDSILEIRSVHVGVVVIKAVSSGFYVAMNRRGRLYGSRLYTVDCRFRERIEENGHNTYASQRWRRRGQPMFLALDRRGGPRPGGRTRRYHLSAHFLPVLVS
Active calls of the source: *. Hits are enriched below; roughly 2.2% of the tested compounds scored in any of these assays.

Results for O=C(NC(=S)N1CCCc2ccccc21)c1ccco1 ?
FN deposit inh: 2; ERAP1 inh: 1; PGC1a acetyl inh: -11; SIRT5 inh: 22*; FGF22 binding: 0

How did O=[N+]([O-])c1ccccc1S(=O)(=O)Nc1ccc(S(=O)(=O)Nc2nccs2)cc1 do in these assays?
FN deposit inh: 2; ERAP1 inh: -3; PGC1a acetyl inh: -5; SIRT5 inh: 0; FGF22 binding: -1

What do the screens show for `CO[C@H]1CN(C)C(=O)c2ccc(NS(=O)(=O)c3cn(C)cn3)cc2OC[C@H](C)NC[C@H]1C`?
FN deposit inh: -8; PGC1a acetyl inh: 5; SIRT5 inh: -1; FGF22 binding: 0

How did CCC(=O)N1[C@@H]2CN(S(=O)(=O)c3ccccc3)c3ccccc3[C@@H]2[C@@H]1CO do in these assays?
ERAP1 inh: -1; PGC1a acetyl inh: 0; SIRT5 inh: -3; FGF22 binding: 0

Results for OC(COc1ccc(Br)cc1)CN1CCC(Cc2ccccc2)CC1 (stereo not given) ?
FN deposit inh: 0; ERAP1 inh: -9; PGC1a acetyl inh: -1; SIRT5 inh: 30*; FGF22 binding: 0

What do the screens show for `CCn1c(CNC(=O)c2ccco2)nnc1SCC(=O)c1ccc(OC)cc1`?
FN deposit inh: 0; ERAP1 inh: -2; PGC1a acetyl inh: 7; SIRT5 inh: 2; FGF22 binding: 43*

How did Cc1cccc(NC(=O)c2cccc(C(=O)Nc3cccc(C)c3)c2)c1 do in these assays?
FN deposit inh: -2; ERAP1 inh: 1; PGC1a acetyl inh: -3; SIRT5 inh: -6; FGF22 binding: 2.0*

What do the screens show for `COc1cccc(C(=O)Nc2ccc3c(c2)OC[C@H](C)N(CC2CC2)C[C@@H](C)[C@H](OC)CN(C)C3=O)c1`?
FN deposit inh: -13; ERAP1 inh: -1; PGC1a acetyl inh: -19; SIRT5 inh: -1; FGF22 binding: 0

What do the screens show for `Cc1cc2nc(CN(C)Cc3c(C(=O)N(C)C)nc4ccc(Cl)cn34)[nH]c2cc1C`?
FN deposit inh: -12; ERAP1 inh: -10; PGC1a acetyl inh: -7; SIRT5 inh: -1; FGF22 binding: 43*

Results for COc1ccccc1C(=O)Nc1ccc2c(c1)C(=O)N(C)C[C@@H](OC)[C@@H](C)CN[C@H](C)CO2 ?
FN deposit inh: -7; ERAP1 inh: -2; PGC1a acetyl inh: -12; SIRT5 inh: -1; FGF22 binding: 0

What do the screens show for `Cc1cc(C)c2nc(N3CCN(C(=O)c4cccs4)CC3)sc2c1`?
FN deposit inh: 2; ERAP1 inh: -4; SIRT5 inh: 1; FGF22 binding: 0

Results for O=C(COc1ccc2c(c1)OCO2)Nc1ccc(Cl)cn1 ?
FN deposit inh: -8; ERAP1 inh: -3; PGC1a acetyl inh: 1; SIRT5 inh: 26*; FGF22 binding: 0

How did COc1ccc(S(=O)(=O)Nc2ccc3c(c2)C(=O)N([C@@H](C)CO)C[C@H](C)[C@@H](CN(C)C(=O)Nc2ccc(F)cc2)OCCCC[C@H](C)O3)cc1 do in these assays?
ERAP1 inh: -2; PGC1a acetyl inh: 2; SIRT5 inh: 16*; FGF22 binding: 0

Results for CCOCCCNc1nc2c(c(=O)n(C)c(=O)n2C)n1CCCc1ccccc1 ?
FN deposit inh: 0; PGC1a acetyl inh: 40*

How did CCCCC(CC)C1OCC(C[N+]2(C)CCOCC2)O1 (stereo not given) do in these assays?
FN deposit inh: 7; ERAP1 inh: 83*; PGC1a acetyl inh: 0; SIRT5 inh: -4; FGF22 binding: 0

Results for N/C(=N\OC(=O)c1ccc2ccccc2c1)c1ccccn1 ?
FN deposit inh: 0; ERAP1 inh: 0; SIRT5 inh: -2; FGF22 binding: 45*

How did CN1CCN(C(=O)C[C@@H]2CC[C@H]3[C@@H](COc4ccc(NC(=O)C5CC5)cc4C(=O)N3C)O2)CC1 do in these assays?
FN deposit inh: -1; ERAP1 inh: 1; PGC1a acetyl inh: 2; SIRT5 inh: -3; FGF22 binding: 0

Results for COc1ccc(Nc2nc(NCc3ccco3)nc(N/N=C/c3ccc(O)cc3)n2)cc1 ?
FN deposit inh: 8; ERAP1 inh: 2; PGC1a acetyl inh: -5; SIRT5 inh: 0; FGF22 binding: 1.9*

How did COc1cccc(CN2CCN(CCc3ccccc3)C(CCO)C2)c1OC (stereo not given) do in these assays?
FN deposit inh: 2; ERAP1 inh: -3; SIRT5 inh: -3; FGF22 binding: 44*

Results for C[C@@H]1CN([C@@H](C)CO)C(=O)c2cc(-c3cccnc3)cnc2O[C@@H]1CN(C)C ?
FN deposit inh: 2; ERAP1 inh: 5; PGC1a acetyl inh: 2; SIRT5 inh: -4; FGF22 binding: 0

Results for Cc1ccc(NC(=O)N2CCCC2C(=O)NCC2CCCCC2)cc1 (stereo not given) ?
FN deposit inh: -2; ERAP1 inh: 3; SIRT5 inh: -3; FGF22 binding: 0

What do the screens show for `CCOC(=O)c1c(/N=C/C2=C(O)CC(C)(C)CC2=O)sc(C(C)=O)c1C`?
FN deposit inh: 10; ERAP1 inh: 3; SIRT5 inh: 0; FGF22 binding: 43*

Results for CCCC#Cc1ccc2c(c1)O[C@@H](CN(C)C(=O)c1cnccn1)[C@H](C)CN([C@@H](C)CO)S2(=O)=O ?
FN deposit inh: -12; ERAP1 inh: 0; PGC1a acetyl inh: -4; SIRT5 inh: -1; FGF22 binding: 0

What do the screens show for `COc1cccc2cccc(/C=N/n3cnnc3)c12`?
FN deposit inh: -4; ERAP1 inh: 2; PGC1a acetyl inh: 0; SIRT5 inh: 1; FGF22 binding: 43*

How did COc1ccc(C(=O)Nc2nnc(CC(=O)N/N=C/c3ccc(O)cc3O)s2)cc1 do in these assays?
FN deposit inh: -2; ERAP1 inh: -8; SIRT5 inh: 17*; FGF22 binding: 0

What do the screens show for `C/C(=N\NC(=O)c1ccccc1NC(=O)c1ccc(Cl)cc1)c1ccncc1`?
FN deposit inh: -3; ERAP1 inh: -2; SIRT5 inh: 0; FGF22 binding: 43*

Results for CCOc1cc(/C=N/N=C(N)N)ccc1OCc1ccc(Cl)cc1 ?
FN deposit inh: 9; ERAP1 inh: -20; PGC1a acetyl inh: 56*; SIRT5 inh: 2; FGF22 binding: 0

What do the screens show for `COc1ccc(NC(=O)C(C)(C)Oc2ccc(Cl)cc2)cn1`?
ERAP1 inh: -5; SIRT5 inh: -3; FGF22 binding: 0

What do the screens show for `CC(C)(C)c1ccc(C(=O)NC(CC(=O)O)c2ccc(OC3CCCC3)cc2)cc1` (stereo not given)?
FN deposit inh: 4; ERAP1 inh: 1; SIRT5 inh: 4; FGF22 binding: 0

How did COc1ccc(NC(=O)Nc2ccc3c(c2)CC(=O)N([C@@H](C)CO)C[C@@H](C)[C@H](CN(C)Cc2ccc(Cl)c(Cl)c2)O3)cc1 do in these assays?
PGC1a acetyl inh: -11; FGF22 binding: 0

Results for CNC[C@@H]1OCCCC[C@H](C)Oc2ccc(NC(=O)Nc3cccc4ccccc34)cc2C(=O)N([C@@H](C)CO)C[C@H]1C ?
PGC1a acetyl inh: -3
